Laboratory results published in ChEMBL document CHEMBL1124783, “Synthesis and structure-activity relationships of 6-substituted 2',3'-dideoxypurine nucleosides as potential anti-human immunodeficiency virus agents” (J Med Chem, 1990).

Experiments:
[1] = The antiviral activity against HIV-1 in human peripheral blood mononuclear (PBM) cells expressed as inhibitory concentration; format: functional
Summary of the method: (§1)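 PHA-stimulated human PBM cells infected with HIV-1 strain LAV-1 (about 63 000 dpm RT activity per 10^7 cells/10 mL medium), then drug added to duplicate or triplicate cultures. Incubated at 37 °C in 5% CO2 for 6 days. Supernatant RT activity measured on pelleted virus with (rA)n·(dT)12-18 template-primer, expressed as dpm/mL. EC50 taken from median-effect plot of dose-effect data.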

[2] = The antiviral activity against HIV-1 in human peripheral blood mononuclear (PBM) cells expressed as median effective concentration; format: functional; settings: read-out: ED50 (the source's name); summary of the method: as §1

| IC50 [1] [µM] | EC50 [2] [µM] | Compound |
| --- | --- | --- |
| > 100 | 2.3 | CN(C)c1ncnc2c1ncn2C1CCC(CO)O1 (centres undefined) |
| > 100 | 3.6 | CSc1ncnc2c1ncn2C1CCC(CO)O1 (centres undefined) |
| 10 | > 100 | OCC1CCC(n2cnc3c(NCc4ccccc4)ncnc32)O1 (centres undefined) |
| > 100 | 5.5 | O=c1[nH]cnc2c1ncn2[C@H]1CC[C@@H](CO)O1 [DIDANOSINE] |
| > 100 | 53.9 | OCC1CCC(n2cnc3c(S)ncnc32)O1 (centres undefined) |
| > 100 | 0.62 | Nc1ncnc2c1ncn2[C@H]1CC[C@@H](CO)O1 |
| > 100 | 2.1 | OC[C@@H]1CC[C@H](n2cnc3c(Cl)ncnc32)O1 |
| > 100 | 0.88 | Nc1nc(O)c2ncn([C@H]3CC[C@@H](CO)O3)c2n1 |
| > 100 | > 100 | OC[C@@H]1CC[C@H](n2cnc3cncnc32)O1 |
| > 100 | 5.2 | CCNc1ncnc2c1ncn2C1CCC(CO)O1 (centres undefined) |
| > 100 | 0.26 | CNc1ncnc2c1ncn2C1CCC(CO)O1 (centres undefined) |
| > 100 | 4.3 | CNc1ncnc2c1ncn2C1OC(CO)CC1F (centres undefined) |
